KCNQ1 inh: inhibitors of human KCNQ1 channel, primary screen, cell-based, thallium flux, high-throughput | B-score at 10 µM | actives 1.3% (n = 310,000) | AID 2642, 2010 | Potassium voltage-gated channel subfamily KQT member 1 (Homo sapiens), P51787 | CHO-K1 KCNQ1, FluxOR thallium flux fluorescence; active compounds read high;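 active = compounds whose thallium flux B-score, printed positive for inhibition, exceeds three library SD while starting fluorescence stays within three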;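 note: channel opened by potassium depolarization with thallium stimulus after 20 min compound exposure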
KCNK9 block: KCNK9 potassium channel inhibitors, primary screen, HEK293 cells, thallium flux; B-score at 10 µM; AID 488922, 2010; FluxOR thallium flux fluorescence; active compounds read low; actives 1.2% (n = 310,000);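 active = ratio B-score over 3 SD below the library mean, with starting fluorescence within 5 SD of its mean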;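 note: negative B-score means less thallium flux so channel inhibition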
Target sequence (Q9NPC2 whole entry, looked up): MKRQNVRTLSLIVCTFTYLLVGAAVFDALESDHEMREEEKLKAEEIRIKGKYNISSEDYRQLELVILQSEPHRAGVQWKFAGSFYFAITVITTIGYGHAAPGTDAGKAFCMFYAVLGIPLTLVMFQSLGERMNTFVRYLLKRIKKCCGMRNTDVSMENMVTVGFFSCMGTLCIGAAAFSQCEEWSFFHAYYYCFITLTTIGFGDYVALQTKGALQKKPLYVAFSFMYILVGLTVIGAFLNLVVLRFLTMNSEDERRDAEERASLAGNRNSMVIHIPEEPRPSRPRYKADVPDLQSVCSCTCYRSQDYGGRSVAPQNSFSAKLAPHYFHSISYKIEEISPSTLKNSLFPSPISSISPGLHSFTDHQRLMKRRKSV
KCNQ1 pot: potentiators or activators of KCNQ1 channel, primary screen, cell-based, thallium flux, high-throughput | B-score at 10 µM | actives 0.35% (n = 310,000) | CHO-K1 KCNQ1, thallium flux FluxOR fluorescence; active compounds read high;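 active = fluorescence ratio B-score, a plate-corrected score, at least three library SD, with initial intensity B-score within 5 SD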
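Assay system: CHO-K1 cells stably expressing KCNQ1; Medium: assay buffer with matched DMSO; Also added: K+/Tl+ depolarizing stimulus; Dosing: single dose; Timing: dye 90 min, compound 20 min, room temperature; Measured by: kinetic FluxOR thallium fluorescence, 10-s 1-Hz baseline, 110-s post-stimulus read; Read-out: peak-minus-minimum fluorescence over initial fluorescence, negative-control normalized, B-scored.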
KCNK3 inh: human KCNK3 channel inhibitors, primary screen, CHO cells, FluxOR thallium flux, B-score. actives 0.84% (n = 340,000). Potassium channel subfamily K member 3 (Homo sapiens), O14649. B-score at 10 µM. FluxOR fluorescence; active compounds read low;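 active = B-score under library mean minus 4 SD, starting fluorescence ratio at most library mean plus 5 SD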;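 note: more negative B-score means stronger inhibition of thallium flux through KCNK3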
Target sequence (O14649 whole entry, looked up): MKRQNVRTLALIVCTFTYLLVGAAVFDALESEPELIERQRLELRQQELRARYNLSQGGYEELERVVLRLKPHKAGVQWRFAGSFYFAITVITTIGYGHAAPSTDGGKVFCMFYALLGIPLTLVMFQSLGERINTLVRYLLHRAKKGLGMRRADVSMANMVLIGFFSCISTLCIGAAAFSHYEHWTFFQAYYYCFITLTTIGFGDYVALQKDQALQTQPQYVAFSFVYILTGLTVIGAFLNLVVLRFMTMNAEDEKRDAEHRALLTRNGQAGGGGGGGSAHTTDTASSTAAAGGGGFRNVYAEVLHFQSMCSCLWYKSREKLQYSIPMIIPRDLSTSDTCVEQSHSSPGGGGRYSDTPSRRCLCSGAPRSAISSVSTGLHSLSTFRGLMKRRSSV
Kir21 block: inhibitors of mouse Kir2.1 inward-rectifier potassium channel | Inward rectifier potassium channel 2 (Mus musculus), P35561 | HEK293-Kir2.1, FluxOR thallium flux fluorescence; active compounds read low | B-score at 10 µM | actives 0.85% (n = 310,000) | AID 1672, 2009;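 active = fluorescence ratio B-score at or below minus 3 SD of library scores, with starting-brightness B-score within 2 SD, cut at about -4.2 in these data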;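 note: channel flux triggered by added potassium and thallium sulfate stimulus; B-score of peak minus minimum fluorescence over baseline after thallium stimulus; more negative B-score means stronger Kir2.1 block with less thallium influx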
hERG rescue: hERG rescue from dofetilide block, primary screen, cell-based, CHO-hERG, FluxOR thallium flux, dofetilide IC70. dofetilide IC70 present. activation (rescue from dofetilide block), less the hit threshold, % at 10 µM. actives 0.51% (n = 310,000). AID 1511, 2009;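 active = activation above the mean of controls blocked by dofetilide plus 5 SD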;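 note: thallium influx through hERG after potassium depolarization seen as dye fluorescence rise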
KCNQ1 block val: KCNQ1 potassium channel inhibitors, confirmation, cell-based, Tl flux, duplicate; actives 93% (n = 1,600); KCNQ1 cell line, FluxOR thallium flux fluorescence; shares compounds with KCNQ1 inh; inhibition, % at 10 µM; AID 588353, 2011;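 active = primary screen active, with duplicate mean exceeding buffer control mean plus 3 SD of buffer wells, cut at about 28% in these data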
CHO Tl flux: thallium flux effects in parental CHO cells, counter-screen for KCNQ1 inhibitor project, cell-based, Tl flux | parental CHO-K1, FluxOR thallium flux fluorescence ratio; active compounds read low; zero means no signal rise above baseline | shares compounds with KCNQ1 inh | fluorescence ratio (Tl flux) at 10 µM | AID 588366, 2011 | actives 21% (n = 1,600);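 active = mean of duplicate thallium-flux fluorescence ratios in parental host cells more than 5 SD below the buffer control mean, cut at about 0.38 in these data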;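 note: ratio is peak minus minimum fluorescence divided by baseline fluorescence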
KCNQ1 ephys val: KCNQ1 channel inhibitors, confirmation, orthogonal assay, cell-based, automated electrophysiology. KCNQ1-CHO cells, automated patch clamp current. AID 624120, 2012. actives 20% (n = 490). calls only at 10 µM. shares compounds with KCNQ1 inh;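 active = KCNQ1 current drop exceeding 3 SD of negative control wells, seen in both duplicate runs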;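 note: steady state current during a 2 s step from -80 to +40 mV; negative values mean current inhibition and positive values mean potentiation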
KCNQ2 inh: KCNQ2 channel inhibition, selectivity assay for KCNQ1 inhibitor project, cell-based. shares compounds with KCNQ1 inh. KCNQ2 cells, FluxOR thallium flux fluorescence. inhibition, % at 10 µM. actives 71% (n = 1,600);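 active = mean percent inhibition of the KCNQ2 thallium signal more than 5 SD above the buffer-only control wells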;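 note: KCNQ2 expressed in CHO cells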
KCNQ1 KCNE1 spec: KCNQ1/KCNE1 channel inhibition, selectivity assay for KCNQ1 inhibitor project, CHO-K1 cells, thallium flux, FluxOR; FluxOR thallium flux fluorescence; shares compounds with KCNQ1 inh; AID 652147, 2013; actives 77% (n = 1,600); inhibition, % at 10 µM;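 active = mean percent inhibition of duplicate wells above the buffer-only control mean plus 3 SD of those controls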
Large screens that a line does not name were inactive (follow-up assays come after a bar, where shown). Most compounds without a hit are left out; they make up all but 3.7% or so of the library.

COc1ccc(NC(C)C(=O)Nc2ccc(C(C)(C)C)cc2)cc1Cl (stereo unspecified)	KCNQ1 inh 7 | KCNQ1 block val 145.5 | CHO Tl flux inactive | KCNQ1 ephys val inactive | KCNQ2 inh 91.7% | KCNQ1 KCNE1 spec 167.0%
CCCCCCNC(=O)C(C#N)c1nc2ccccc2nc1N1CCCC1 (stereo unspecified)	KCNQ1 inh 9 | KCNQ1 block val active | CHO Tl flux 0.2 | KCNQ2 inh inactive | KCNQ1 KCNE1 spec inactive
Cn1nnnc1SCc1ccc(C(=O)Nc2nccs2)cc1	none
CC1(c2ccccc2)C(C#N)C(=O)NC(=O)C1C#N (stereo unspecified)	none (no result: KCNQ1 inh, KCNK9 block, KCNQ1 pot, Kir21 block, hERG rescue)
N=C1/C(=C\c2ccc(-c3cc(Cl)cc(Cl)c3)o2)C(=O)N=C2SC=C(c3ccccc3)N12	none
CCOc1ccc(NC(C)c2cc(Cl)ccc2O)cc1 (stereo unspecified)	none
CCc1sc(C(=O)Nc2cccc(-n3cnnn3)c2)cc1C	none (no result: KCNQ1 inh, KCNK9 block, KCNQ1 pot, Kir21 block, hERG rescue)
CC(C)(C)OC(=O)N1CCC(C(=O)Nc2ccc(C(=O)N3CCCCC3)cc2)CC1	none (no result: KCNQ1 inh, KCNK9 block, KCNQ1 pot, Kir21 block, hERG rescue)
Cc1ccc(C)c(NC(=S)NCCSc2ccc(Cl)cc2)c1	KCNQ1 inh 8 | KCNQ1 block val 122 | CHO Tl flux inactive | KCNQ1 ephys val inactive | KCNQ2 inh 90% | KCNQ1 KCNE1 spec 122%
CC1=CC(C)(C)N=C(Nc2nc(C)c3cc(C)cc(C)c3n2)N1	KCNQ1 inh 6 | KCNQ1 block val 79.0 | CHO Tl flux inactive | KCNQ2 inh 70.0% | KCNQ1 KCNE1 spec 59.0%
Nc1nc(Cl)cc(N2CCC(c3cc(-c4ccc(Cl)cc4Cl)n[nH]3)CC2)n1	KCNQ1 inh 6 | KCNQ1 block val 136 | CHO Tl flux 0.37 | KCNQ2 inh 113% | KCNQ1 KCNE1 spec 174%
Cc1ccc(-c2cc(-c3ccccc3)c(C#N)c(N)n2)o1	KCNQ1 inh 6 | KCNQ1 block val 33.5 | CHO Tl flux inactive | KCNQ2 inh inactive | KCNQ1 KCNE1 spec 48.0%
COc1ccc(Nc2nc(N3CCCCC3)c3ccccc3n2)cc1	KCNQ1 inh 14 | KCNQ1 block val 139 | CHO Tl flux inactive | KCNQ1 ephys val inactive | KCNQ2 inh 103% | KCNQ1 KCNE1 spec 122%
CCOc1ccc(C2CC(c3cccc(OC)c3OC)n3nnnc3N2)cc1Cl (stereo unspecified)	KCNQ1 inh 7 | KCNQ1 block val inactive | CHO Tl flux inactive | KCNQ2 inh 59.0% | KCNQ1 KCNE1 spec inactive
O=C(NCC(c1ccco1)N1CCCCC1)c1cccc(S(=O)(=O)Nc2ccc(F)cc2)c1 (stereo unspecified)	none (no result: KCNQ1 inh, KCNK9 block, KCNQ1 pot, Kir21 block, hERG rescue)
CCCC(NC(=O)c1c(C)noc1C)C12CC3CC(CC(C3)C1)C2 (stereo unspecified)	none
O=C(Nc1cccnc1)Nc1ccc(F)c(Cl)c1	KCNQ1 inh 6 | KCNQ1 block val inactive | CHO Tl flux inactive | KCNQ2 inh inactive | KCNQ1 KCNE1 spec inactive
CCOC(=O)c1cc(C#N)c(Oc2ccc(F)cc2)nc1-c1ccccc1	KCNQ1 inh 9 | KCNQ1 block val 70.5 | CHO Tl flux 0.38 | KCNQ2 inh 76.3% | KCNQ1 KCNE1 spec 104.5%
Nc1ccc(N=Nc2ccccc2O)c(N)c1	none
Cc1nc(SCC(=O)Nc2ccccc2Cl)oc1C	none
COc1ccc(CN(C)S(=O)(=O)c2nnc(NC(=O)c3ccccc3)s2)cc1OC	none
COc1ccc(-c2sc(Nc3ccccc3)n[n+]2-c2ccc(F)cc2)c(C)c1C	KCNQ1 inh 16 | KCNQ1 block val 128.0 | CHO Tl flux inactive | KCNQ1 ephys val active | KCNQ2 inh 99.0% | KCNQ1 KCNE1 spec 134.5%
CCCNC(=O)c1onc(CSc2ccccc2)c1C(=O)NCCC	none
CC(NC(=S)NC1CCCCC1)c1ccc(C(C)(C)C)cc1 (stereo unspecified)	KCNQ1 inh 8 | KCNQ1 block val 104 | CHO Tl flux inactive | KCNQ1 ephys val inactive | KCNQ2 inh inactive | KCNQ1 KCNE1 spec 77%
CN1CCN(C2=Cc3ccc(Cl)cc3Sc3ccc(F)cc32)CC1	KCNQ1 inh 6 | KCNQ1 block val 173 | CHO Tl flux inactive | KCNQ1 ephys val inactive | KCNQ2 inh 116% | KCNQ1 KCNE1 spec 188%
COc1cc(-c2cc(N)n(S(=O)(=O)c3ccc(F)cc3)n2)cc(OC)c1OC	none
c1ccc(-c2noc(CSc3nnnn3-c3ccccc3)n2)cc1	KCNQ1 inh 6 | KCNQ1 block val 60 | CHO Tl flux inactive | KCNQ2 inh 62% | KCNQ1 KCNE1 spec 74%
Cc1cccc(NC(=S)NCCSc2ccc(Cl)cc2)c1	KCNQ1 inh 8 | KCNQ1 block val 82 | CHO Tl flux inactive | KCNQ2 inh 60% | KCNQ1 KCNE1 spec 96%
Cc1ccc(OCCN(C)C(=O)C2CCC(=O)N(CCCN3CCOCC3)C2)cc1 (stereo unspecified)	none
CN(CC(O)COc1ccccc1F)C1CCCCC1 (stereo unspecified)	none
N/C(=N\S(=O)(=O)c1cc(C(F)(F)F)cc(C(F)(F)F)c1)c1ccc(Cl)cc1	KCNQ1 inh 7 | KCNQ1 block val inactive | CHO Tl flux inactive | KCNQ2 inh inactive | KCNQ1 KCNE1 spec inactive
CCCn1nc(C(=O)Nc2ccc3c(c2)OCO3)c2ccccc2c1=O	none (no result: KCNQ1 inh, KCNK9 block, KCNQ1 pot, Kir21 block, hERG rescue)

High-throughput results deposited in PubChem by Johns Hopkins Ion Channel Center.
